The values that follow come from PMC3992281 (Journal of neurochemistry, 2013).

Common to all, as to format: cell-based, rat
The subject of experiment [1] is nicotinic cholinergic-stimulated catecholamine release in PC12 cells. Put plainly: Nicotine-stimulated norepinephrine secretion from PC12 cells. The method in brief: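 PC12 cells were washed, then stimulated with nicotine (60 µM) in secretion medium in the presence of graded concentrations of the CHGB-derived test peptide. Maximal effect was taken at 10 µM peptide. Human CHGA[352–372] served as the positive control. Norepinephrine release was measured and each experiment was repeated 3 times.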

Experiment [2] relates to nicotine-triggered uptake of 45Ca2+ in PC12 cells. Description: Nicotinic cholinergic signal transduction: 45Ca2+ uptake. To be noted: nicotine 60 µM, 45Ca2+ 2 µCi/ml, 5 minutes. The method in brief: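 PC12 cells were plated on poly-L-lysine-coated dishes 2 days ahead and rinsed every 15 min for 1 h at 37°C in secretion buffer (150 mM NaCl, 5 mM KCl, 2 mM CaCl2, 10 mM Hepes, pH 7.4). Cells were exposed to ⁴⁵Ca²⁺ with drugs in Ca²⁺-free buffer for 5 min at room temperature. Uptake was stopped with ice-cold 1 mM LaCl3, followed by lysis and scintillation counting (cpm/well). Results are mean ± SEM.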

Experiment [3] deals with membrane depolarization-stimulated catecholamine release in PC12 cells. Put plainly: KCl. To be noted: KCl 55 mM, CHGB full-length or plasmin-digested, repeated 3 times. In outline: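 Rat PC12 cells (passage 10–25) grown in high-glucose DMEM with 10% horse serum and 5% FBS at 37°C in 6% CO2. After washing, cells were stimulated with KCl (55 mM) in secretion medium, with recombinant human CHGB (3.0 µM), either full-length or pre-digested with plasmin (10 µM CHGB, 2 µM plasmin, Tris-Cl pH 8.0, 150 mM NaCl, 1 hr). Three experiments.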

By IC50 is commonly meant the concentration that inhibits the measured activity by half. In the case of catestatin, the “efficacy (maximal effect), inhibition of nicotinic cholinergic secretion” value in experiment [1] (nicotine 60 µM, at 10 µM peptide) is listed as ~ 100%. The IC50 in experiment [1] (read-out: potency (IC50) to inhibit nicotinic cholinergic-stimulated catecholamine secretion, nicotine 60 µM, repeated 3 times) stood at 450 nM. Besides, in experiment [2], the “inhibition of nicotine-stimulated uptake of 45Ca2+” value is ~ 82%.

B1: CHGB: purified human recombinant mature CHGB (657 residues) with carboxy-terminal … tag, expressed in E. coli (protein, UniProt P05060 21-677, looked up)
Secretogranin-1: MPVDNRNHNEGMVTRCIIEVLSNALSKSSAPPITPECRQVLKTSRKDVKDKETTENENTKFEVRLLRDPADASEAHESSSRGEAGAPGEEDIQGPTKADTEKWAEGGGHSRERADEPQWSLYPSDSQVSEEVKTRHSEKSQREDEEEEEGENYQKGERGEDSSEEKHLEEPGETQNAFLNERKQASAIKKEELVARSETHAAGHSQEKTHSREKSSQESGEETGSQENHPQESKGQPRSQEESEEGEEDATSEVDKRRTRPRHHHGRSRPDRSSQGGSLPSEEKGHPQEESEESNVSMASLGEKRDHHSTHYRASEEEPEYGEEIKGYPGVQAPEDLEWERYRGRGSEEYRAPRPQSEESWDEEDKRNYPSLELDKMAHGYGEESEEERGLEPGKGRHHRGRGGEPRAYFMSDTREEKRFLGEGHHRVQENQMDKARRHPQGAWKELDRNYLNYGEEGAPGKWQQQGDLQDTKENREEARFQDKQYSSHHTAEKRKRLGELFNPYYDPLQWKSSHFERRDNMNDNFLEGEEENELTLNEKNFFPEYNYDWWEKKPFSEDVNWGYEKRNLARVPKLDLKRQYDRVAQLDQLLHYRKKSAEFPDFYDSEEPVSTHQEAENEKDRADQTVLTEDEKKELENLAAMDLELQKIAEKFSQRG
modifications: C-terminal tag
B1: in experiment [3], the “reduction of membrane depolarization-stimulated catecholamine release” value is ~ 23%.
